# Screens as filed in PubChem.
# Only some compounds are listed: those with a hit (about 1.7% of all), similar ones and a draw of the others.
# MLLE-PAM2 inh = inhibitors of microRNA-mediated deadenylation, human PABP1 MLLE binding; AID 588489; 360,000 tested, 0.36% active; inhibition, % at 20 µM; GST-MLLE / FITC-PAM2 fluorescence polarization; P11940; in the data active = inhibition above about 35%, passing the limit was not always enough;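 note: plate controls were DMSO wells with GST-MLLE for no effect and wells lacking GST-MLLE protein for full effect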
# MT1-MMP act inh = MT1-MMP (human) activation inhibition. P50281. HT1080 RFP-PRO-GFP cells, GFP/RFP ratio fluorescence, overnight; percent of plate control window, DMSO zero. GFP/RFP ratio change, % at 20 µM. 360,000 tested, 0.061% active. AID 651647;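 active = GFP/RFP ratio change of at least 30% with cell ATP level not reduced by more than half and red fluorescence within 50% of control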
#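 Assay system: HT1080 cells carrying an RFP-PRO-GFP reporter | Dosing: Single dose of 20 µM compound, 1% DMSO final | Incubation: Cells overnight before dosing, compound overnight, 37 °C, 5% CO2 | Evaluation: GFP/RFP fluorescence ratio | Control set: DMSO and RFP-L50D-GFP cell wells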
# SKN-1 inh = inhibitors of C. elegans SKN-1 | 360,000 tested, 0.49% active | C. elegans VP596 Pgst-4::GFP/RFP ratio, acrylamide-induced, 24 h | inhibition, % at 21.8 µM;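 active = interference check ratio from 0.5 to 1.5 plus GFP to RFP signal ratio inhibition reaching or exceeding a fixed threshold, cut at about 30% in these data, passing the limit was not always enough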
# PABP FP inh = PABP-poly(A) binding inhibition | P11940 | PABP-poly(A) RNA binding, fluorescence polarization | inhibition, % at 35 µM | 290,000 tested, 1% active;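 note: calls also rest on retests at 20 µM and on dose response follow-up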
# eIF4H FP inh = inhibitors of RNA binding by human eIF4H | Q15056 | 290,000 tested, 0.94% active | AID 2012 | eIF4H fluorescence polarization binding assay | inhibition, % at 35 µM;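 note: calls also rest on retests at 20 µM and on dose response follow-up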
# * marks the source's active call; other numbers are inactive results; u = inconclusive; x = no result given; + = active, no number. Unless noted, the rule behind the calls is not given here.
SMILES,MLLE-PAM2 inh,MT1-MMP act inh,SKN-1 inh,PABP FP inh,eIF4H FP inh
O=C1CCCC(O)=C1N=Nc1ccc2c(c1)OCO2,-48,6,16,1,-5
CCCCC(=O)N(C)c1c(CC)nc2c(OCc3ccc(C(F)(F)F)cc3)cccn12,-2,-2,2,x,x
O[C@@H]1CN(CC2CCCCC2)[C@@H](c2ccccc2)C[C@H]1n1cc(-c2ccc(F)cc2)nn1,8,-7,10,x,x
CCOc1ccccc1NC(=O)NNS(=O)(=O)c1cc(C)ccc1C,5,1,-4,11,14
O=[N+]([O-])c1cc2oc3c(c2c(C=NCc2ccncc2)c1O)CCCC3,14,-5,1,+,102
CCCCC1OC23CCCCC2C(C#N)(C(=N)O3)C1(C#N)C#N (stereo not given),48*,-11,44,u,u
CCCSc1ccc2nc(-c3ccccc3)cn2c1,-3,1,50*,-8,-10
O=C(CN1C(=O)S/C(=C/c2ccncc2)C1=O)N1CCOCC1,49*,-1,2,-4,0
C=CCn1c(SCC(=O)NC2CCCC2)nc2scc(-c3ccco3)c2c1=O,0,-19,5,26*,71*
COc1ccc(-c2cc(=O)c3cc(O)ccc3o2)cc1,1,1,1,2,5
Cc1ccc(-c2nc(-c3cccnc3)no2)c(C)c1,-9,3,15,-2,-5
CCN1CSC(=S)N(Cc2ccc(OC)cc2)C1,40*,-4,1,2,3
CCN(CC)C(=O)CSC(Nc1ccc(F)cc1)=C(C#N)C#N,-102,-41,24,13,27
COc1ccc(/C(O)=C2/C(=O)C(=O)N(CC3CCCO3)C2c2cccc(OC)c2)cc1 (stereo not given),-13,-1,-2,2,1
N#Cc1c(N2CCCC(O)C2)nc(N)c2c(N)nc3c(c12)CC(=O)N3C12CC3CC(CC(C3)C1)C2 (stereo not given),-42,-27,19,62*,91*
Cc1ccc(CNC(=O)c2ccc(Cl)c(S(=O)(=O)N3CCCCC3)c2)cc1,10,0,-1,x,x
O=C(/C=C/c1cccc([N+](=O)[O-])c1)N1CCN(c2ccccc2F)CC1,4,1,14,20,-8
COc1cc(NS(=O)(=O)c2ccc(Br)cc2)c(OC)cc1NC(=O)c1ccco1,-24,-2,48*,5,-7
O=C(O)C[C@@H]1C(=O)O[C@@H]2C(COC(=O)c3cc(O)c(O)c(O)c3)O[C@@H](OC(=O)c3cc(O)c(O)c(O)c3)[C@@H](OC(=O)c3cc(O)c(O)c4c3[C@H]1[C@H](O)C(=O)O4)[C@H]2OC(=O)c1cc(O)c(O)c(O)c1 (stereo not given in full),x,x,x,91*,87*
COCCCC1CCN(C(=O)c2cc(COc3cc(C)ccc3C)on2)CC1,5,1,18,2,-4
O=[N+]([O-])c1ccc(OC/C=C2\Oc3ccc([N+](=O)[O-])cc3C2N2CCOCC2)cc1 (stereo not given),9,-2,37*,6,-8
N#CC1=C(N)SC(N)=C(C#N)C1c1cccc(O)c1,-72,-170,8,73*,74*
CCOC(=O)C1(C)CCN1C(=O)c1oc2ccccc2c1C (stereo not given),14,1,4,x,x
Cc1ccc2c(C(=O)CNc3nncs3)c(C)[nH]c2c1,-22,-5,-5,4,-5
COc1ccc(CCn2c(-c3ccco3)nc3nc4ccccc4nc32)cc1,-46,-46,5,88*,67*
SMILES,MLLE-PAM2 inh,MT1-MMP act inh,SKN-1 inh,PABP FP inh,eIF4H FP inh
CCN(CC)CCCN1C(=O)CSC1c1ccc([N+](=O)[O-])cc1 (stereo not given),42*,1,8,8,-14
COc1cc(C(=O)NC(=S)Nc2ccc(NC(=O)c3ccco3)cc2)cc(OC)c1OC,36*,0,-8,0,6
CCN(c1ccccc1)S(=O)(=O)c1ccc(C(=O)N(CCN(C)C)c2nc3c(F)cc(F)cc3s2)cc1,x,x,x,-3,-9
CC1=NN(c2ccc(C)c(C)c2)C(=O)/C1=C\C=C\c1ccc([N+](=O)[O-])o1,-66,-12,1,7,92*
Cn1nc(C(=O)O)c(=O)n(C)c1=O,40*,1,-3,x,x
Cc1ccc(NC(=S)NCCN(C2CCCCC2)C2CCCC2)cc1C,2,-1,0,51*,+
O=C(COc1ncnc2sccc12)N1CCN(C(=O)c2ccco2)CC1,3,-1,0,+,66
O=C(O)c1cnn2c(C(F)(F)F)cc(-c3ccco3)nc12,6,1,-3,35*,78*
CC1(C)Oc2ccc3ccc(=O)oc3c2/C(=C/NNC(N)=S)C1=O,-1,1,10,-13,3
CCOc1ccc(N(CC(=O)NC2CCCC2)C(=O)CCC(=O)Nc2nccs2)cc1,-11,-2,-6,-1,-7
O=C(c1c(Cl)cccc1Cl)N1CCN(c2ncccn2)CC1,3,-4,22,-6,-4
N#CCC(=O)Nc1ccc(C(=O)NCCc2c[nH]c3ccccc23)cc1,-19,-5,12,2,-4
Cc1ccc(Nc2nc(N)nc(CSc3nnc(-c4ccncc4)o3)n2)cc1,2,11,46*,-6,-5
Fc1ccc(C2CC(c3cccs3)=NN2c2ccccc2)cc1 (stereo not given),7,-4,6,17,-12
CC(=O)Nc1ccc2c(=O)n(-c3ccccc3)sc2c1,26,1,3,x,x
CCCCCN(C(=O)CCC(=O)OCC(=O)N(C)Cc1ccc(C)cc1)c1c(N)n(CCCC)c(=O)[nH]c1=O,9,-2,-2,0,-3
COC(=O)c1c(NC(=O)C2C3CCC(C3)C2C(=O)O)sc2c1CCCCC2 (stereo not given),41*,-6,0,4,4
O=C(NC(=S)NC1CCSC1=O)c1ccc([N+](=O)[O-])cc1 (stereo not given),48*,-4,0,6,1
Fc1cc(Br)ccc1COc1ccc(-c2nnco2)cc1,20,4,49*,-4,-11
O=C(N/N=C/c1ccco1)c1cc(-c2ccc(Br)s2)[nH]n1,-5,-2,-3,23,8
CC(C)c1ccc(/C=N/NC(=O)c2ccc(-n3cnnn3)cc2)cc1,7,6,3,x,x
O=C1C=CC(=Nc2cccc3c2C(=O)c2ccccc2-3)O1,56*,-28,7,x,x
O=S1(=O)C=C[C@H](COCc2ccccc2)N1,7,1,10,x,x
CCCn1c(N)c(N(CCOC)C(=O)c2cc(-c3ccco3)nc3ccccc23)c(=O)[nH]c1=O,18,4,8,23,59*
C=CCn1c(=O)c2ccccc2n2c(SCC(=O)NC)nnc12,-9,-2,11,11,-6
COc1cc(/C=C2\CCc3c2nc2ccccc2c3C(=O)O)cc(OC)c1OC,2,4,5,66*,87*
O=c1c2ccccc2sn1-c1ccccc1,46*,0,18,9,-4
NC(=S)n1[nH]c(-c2ccc([N+](=O)[O-])cc2)c(N=Nc2cccc([N+](=O)[O-])c2)c1=O,42*,-12,6,x,x
O=C(CC(SCCO)c1ccc2c(c1)OCO2)c1cccs1 (stereo not given),43*,-1,5,4,6
